Assay results gathered from unrelated publications.
Lines come from different studies, so protocols differ.
Method: competition with immobilised ligand
RPS6KA5 C-terminal kinase domain: Ribosomal protein S6 kinase alpha-5, C-terminal kinase domain (RPS6KA5, Homo sapiens, UniProt O75582)
RPS6KA5 N-terminal kinase domain: Ribosomal protein S6 kinase alpha-5, N-terminal kinase domain (RPS6KA5, Homo sapiens, UniProt O75582)

| SMILES | target | assay | setting | remaining binding [%] |
| --- | --- | --- | --- | --- |
| O=C(O)[C@@H]1[C@@H](Cn2nnc3ccccc3c2=O)CC[C@H]1C(=O)c1ccc(OCCC2CCOCC2)cc1 | RPS6KA5 C-terminal kinase domain | cell-free assay | 1 µM | 100 |
| O=C(Nc1c[nH]nc1C(=O)NC1CCNCC1)c1cc(F)cc(F)c1 | RPS6KA5 N-terminal kinase domain | binding | 1 µM | 96 |
| Nc1ncc2c(n1)-c1c([nH]c3ccc(C#CC4CC4)cc13)CCCC2 | RPS6KA5 N-terminal kinase domain | binding | 1 µM | 93 |
| c1ccc(N2CCN(Cc3nc4ccccc4[nH]3)CC2)nc1 | RPS6KA5 C-terminal kinase domain | binding | 1 µM | 100 |
| CN(CCCC(F)(F)F)c1nccc(-c2cnn3ncccc23)n1 | RPS6KA5 N-terminal kinase domain | binding | 1 µM | 100 |
| O=C(NCC1CCOCC1)c1n[nH]cc1NC(=O)c1c(F)cccc1F | RPS6KA5 C-terminal kinase domain | binding | 1 µM | 94 |
| CCN1CCN(Cc2ccc(C(=O)Nc3ccc(C)c(Oc4ccc5c(c4)CC(=O)N5)c3)cc2C(F)(F)F)CC1 | RPS6KA5 C-terminal kinase domain | binding | 1 µM | 100 |
| O=C(c1ccc(Nc2nccc(-c3cc4ccccc4s3)n2)cc1)N1CCC(N2CCCC2)CC1 | RPS6KA5 N-terminal kinase domain | binding | 1 µM | 100 |
| O=c1nc(-c2ccccn2)sc2ccccc12 | RPS6KA5 C-terminal kinase domain | binding | 1 µM | 88 |
| O=C(c1ccc(Nc2ncc(Cl)c(-c3ccc(Cl)s3)n2)cc1)N1CCC(N2CCCC2)CC1 | RPS6KA5 N-terminal kinase domain | binding | 1 µM | 100 |
| Cc1cnn2ncc(-c3ccnc(N(C)C)n3)c2c1 | RPS6KA5 C-terminal kinase domain | binding | 1 µM | 100 |
| COc1cnc(Nc2cccc(S(N)(=O)=O)c2)nc1N1CCN(c2ccccc2)CC1 | RPS6KA5 C-terminal kinase domain | binding | 1 µM | 97 |
| Cc1cnc(Nc2ccc(C(=O)N3CCC(N4CCCC4)CC3)cc2)nc1-c1cc2ccccc2s1 | RPS6KA5 C-terminal kinase domain | binding | 1 µM | 96 |
| Cc1c[nH]c2nccc(Oc3c(F)cc(Nc4cc(Cl)nc(N)n4)cc3F)c12 | RPS6KA5 N-terminal kinase domain | cell-free assay | 0.1 µM | 100 |
| COc1ncc2cc3ccccc3nc2c1C#N | RPS6KA5 N-terminal kinase domain | cell-free assay | 5 µM | 91 |
| CN(C)c1nccc(-c2cnn3ncccc23)n1 | RPS6KA5 C-terminal kinase domain | binding | 1 µM | 98 |

| SMILES | target | assay | setting | remaining binding [%] |
| --- | --- | --- | --- | --- |
| COc1cnc(Nc2cccc(S(N)(=O)=O)c2)nc1N1CCN(c2ccccc2)C(=O)C1 | RPS6KA5 C-terminal kinase domain | binding | 1 µM | 100 |
| CCC(=O)N[C@H]1CC[C@@H](C(=O)N(C)c2ccc(-c3nc4ccccc4o3)cc2)C1 | RPS6KA5 C-terminal kinase domain | cell-free assay | 1 µM | 68 |
| CN(C)c1ncc(F)c(-c2cnn3ncccc23)n1 | RPS6KA5 N-terminal kinase domain | binding | 1 µM | 98 |
| COc1ccc2c(c1)O[C@@H](c1ccc(OC)c(OC)c1)C[C@H]2NC(=O)C1(c2ccc3c(c2)OC(F)(F)O3)CC1 | RPS6KA5 C-terminal kinase domain | cell-free assay | 1 µM | 100 |
| O=C(NCCCN1CCOCC1)c1ccc(Nc2ncc(Cl)c(-c3ccc(Cl)s3)n2)cc1 | RPS6KA5 C-terminal kinase domain | binding | 1 µM | 54 |
| NS(=O)(=O)c1cc(NC(=O)C2(c3ccccc3Cl)CC2)ccc1Oc1cccc(Cl)c1 | RPS6KA5 N-terminal kinase domain | cell-free assay | 1 µM | 100 |
| c1cncc(-c2cccc(Nc3nccc(NC4CCCCC4)n3)c2)c1 | RPS6KA5 C-terminal kinase domain | binding | 10 µM | 100 |
| CNC(=O)[C@@H]1CC[C@@H](n2c(-c3ccc4cnccc4c3)nc3ccc(C(=O)NCc4cccc(C(N)=O)c4)cc32)C1 | RPS6KA5 N-terminal kinase domain | binding | 1 µM | 100 |
| c1cnn2ncc(-c3ccnc(N4CCC45COC5)n3)c2c1 | RPS6KA5 N-terminal kinase domain | binding | 1 µM | 100 |
| O=C(c1ccc(Nc2ncc(Cl)c(-c3cc4ccccc4s3)n2)cc1)N1CCC(N2CCCC2)CC1 | RPS6KA5 N-terminal kinase domain | binding | 1 µM | 100 |
| C=CC(=O)N1CCC(C(=O)NCC(=O)N2CCN(c3nc(-c4cnc(N)nc4C(F)F)nc(N4CCOCC4)n3)CC2)CC1 | RPS6KA5 C-terminal kinase domain | binding | 1 µM | 100 |
| C[C@@H](c1ccc(-n2cnc3c(N)ncnc32)cc1)N1CCc2nn(C)c(Cc3ccccc3)c2C1=O | RPS6KA5 N-terminal kinase domain | binding | 0.1 µM | 95 |
| N[C@@H]1CCN(c2nccc(-c3cnn4ncccc34)n2)C1 | RPS6KA5 C-terminal kinase domain | binding | 1 µM | 100 |
| Cn1nc(C(=O)NCc2ccc(C(=O)O)cc2)cc1-c1ccc2[nH]ccc2c1 | RPS6KA5 N-terminal kinase domain | cell-free assay | 0.1 µM | 76 |
| F[C@@H]1CCN(c2nccc(-c3cnn4ncccc34)n2)C1 | RPS6KA5 N-terminal kinase domain | binding | 1 µM | 100 |
| O=C(NCCCN1CCOCC1)c1ccc(Nc2nccc(-c3cc4ccccc4s3)n2)cc1 | RPS6KA5 N-terminal kinase domain | binding | 1 µM | 100 |
